{"source": "paper PMC6585766", "about": "(Clinical Pharmacology in Drug Development, 2018)", "key": {"Safety assessment": {"assay": "Safety assessment", "assay_type": "in vivo, human", "settings": "single oral 4-mg dose", "procedure,_shortened": "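Open-label, multicentre study in male subjects (healthy, mild, moderate or severe hepatic impairment) given a single oral 4-mg dose. Adverse events were recorded from consent through a follow-up telephone call 7 ± 1 days after dosing, plus any reported within 28 days. Physical exams, vital signs, 12-lead ECGs and clinical laboratory tests were also done. TEAEs were tabulated by system organ class and preferred term, each subject counted once per event.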"}, "[1]": {"assay_type": "in vivo, human", "settings": "for AUC / AUC(0-inf) / Cmax / half-life / Tmax: human, plasma, po, 4 mg; for AUC / AUC(0-inf) / Cmax / Tmax / CL/F / AUC0‐t, Ratio (%) of Geometric Mean (Impaired vs Healthy) / AUC, Ratio (%) of Geometric Mean (Impaired vs Healthy) / Cmax, Ratio (%) of Geometric Mean (Impaired vs Healthy) / tmax, Median Difference (Impaired– Healthy): single oral 4-mg dose; for AUC(0-inf): AUC (time 0 extrapolated to infinity); for half-life: t1/2, single oral 4-mg dose; for AUC0‐t, Ratio (%) of Geometric Mean (Impaired vs Healthy) / AUC, Ratio (%) of Geometric Mean (Impaired vs Healthy) / Cmax, Ratio (%) of Geometric Mean (Impaired vs Healthy): ANOVA; for tmax, Median Difference (Impaired– Healthy): nonparametric method", "procedure,_shortened": "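Male subjects (8 per group: healthy, mild, moderate, severe hepatic impairment) received a single oral 4-mg dose. Water was withheld from 60 min pre-dose to 2 h post-dose, food until at least 4 h post-dose, and CYP1A2/CYP3A modulators from 14 days prior. Plasma was sampled pre-dose to 48 h and assayed by validated LC-MS/MS. Noncompartmental parameters used actual sampling times. ANOVA (group as fixed effect) gave geometric mean ratios with 90% CI versus matched healthy subjects.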"}, "[2]": {"settings": "human, cited from earlier work"}, "[3]": {"settings": "fed vs fasted; ref data on file; cited from earlier work"}, "[4]": {"settings": "patients with relapsed and refractory multiple myeloma; cited from earlier work"}, "[5]": {"settings": "heavy smokers (approximately 25 cigarettes per day); ref data on file; cited from earlier work"}, "[6]": {"settings": "cited from earlier work"}, "[7]": {"settings": "administered during the period of organogenesis; no reference given; cited from earlier work"}, "[8]": {"settings": "severe hepatic impairment group, 1 subject"}, "[9]": {"settings": "group 1 healthy subjects, n = 8, arithmetic mean (SD)"}, "[10]": {"settings": "group 2 severe hepatic impairment, n = 8, arithmetic mean (SD)"}, "[11]": {"settings": "group 3 moderate hepatic impairment, n = 8, arithmetic mean (SD)"}, "[12]": {"settings": "group 4 mild hepatic impairment, n = 8, arithmetic mean (SD)"}}, "note": "Entries after “also recorded” stand apart in the source; their conditions may differ. Where two headings read alike, the source gives them in different places.", "data": [{"smiles": "Nc1cccc2c1C(=O)N(C1CCC(=O)NC1=O)C2=O", "note": "(centres unmarked) [Pomalidomide]", "values": [{"measurement": "total number of TEAEs", "setting": "Safety assessment; all 32 subjects", "result": 8}, {"measurement": "clinically significant clinical laboratory, vital sign, or ECG results", "setting": "Safety assessment; all subjects", "result": "No subject had a clinical laboratory, vital sign, or ECG result that was considered clinically significant or reported as a TEAE"}, {"measurement": "deaths, SAEs, TEAEs leading to discontinuation", "setting": "Safety assessment; all subjects", "result": "No deaths, SAEs, or TEAEs leading to discontinuation were reported; also recorded: No deaths or other SAEs were reported and no subjects were discontinued; also recorded: no deaths and no subject discontinued due to a TEAE"}, {"measurement": "severity of TEAEs", "setting": "Safety assessment; all subjects", "result": "All TEAEs were mild in severity except for 1 subject in the moderate hepatic impairment group with the moderate TEAE of bronchitis"}, {"measurement": "TEAEs reported", "setting": "Safety assessment; healthy subjects", "result": "No TEAEs"}, {"measurement": "safety and tolerability", "setting": "Safety assessment; healthy subjects and subjects with severe, moderate, or mild hepatic impairment", "result": "safe and well tolerated"}, {"measurement": "subjects reporting at least 1 TEAE related to pomalidomide", "setting": "Safety assessment; mild hepatic impairment group, 2 subjects", "result": 25.0, "unit": "%"}, {"measurement": "subjects reporting TEAEs", "setting": "Safety assessment; mild hepatic impairment group, 4 subjects", "result": 50.0, "unit": "%"}, {"measurement": "subjects reporting TEAEs", "setting": "Safety assessment; moderate hepatic impairment group, 1 subject", "result": 12.5, "unit": "%"}, {"measurement": "subjects reporting at least 1 TEAE related to pomalidomide", "setting": "Safety assessment; overall, 3 subjects (diarrhea, nausea, headache, flushing)", "result": 9.4, "unit": "%"}, {"measurement": "subjects reporting TEAEs", "setting": "Safety assessment; overall, 6 of 32 subjects", "result": 18.8, "unit": "%"}, {"measurement": "subjects reporting TEAEs", "setting": "Safety assessment; [8]", "result": 12.5, "unit": "%"}, {"measurement": "subjects reporting at least 1 TEAE related to pomalidomide", "setting": "Safety assessment; [8]", "result": 12.5, "unit": "%"}, {"measurement": "AUC", "setting": "[1]; AUC0‐t, Geometric Mean, healthy, N = 8", "result": 481, "unit": "ng·h/mL"}, {"measurement": "AUC", "setting": "[1]; AUC0‐t, Geometric Mean, mild hepatic impairment, N = 8", "result": 693, "unit": "ng·h/mL"}, {"measurement": "AUC", "setting": "[1]; AUC0‐t, Geometric Mean, moderate hepatic impairment, N = 8", "result": 725, "unit": "ng·h/mL"}, {"measurement": "AUC", "setting": "[1]; AUC0‐t, Geometric Mean, severe hepatic impairment, N = 8", "result": 762, "unit": "ng·h/mL"}, {"measurement": "AUC", "setting": "[1]; AUC0‐t, group 1 healthy subjects, n = 8, arithmetic mean (SD)", "result": 493, "unit": "ng·h/mL"}, {"measurement": "AUC", "setting": "[1]; AUC0‐t, group 2 severe hepatic impairment, n = 8, arithmetic mean (SD)", "result": 822, "unit": "ng·h/mL"}, {"measurement": "AUC", "setting": "[1]; AUC0‐t, group 3 moderate hepatic impairment, n = 8, arithmetic mean (SD)", "result": 764, "unit": "ng·h/mL"}, {"measurement": "AUC", "setting": "[1]; AUC0‐t, group 4 mild hepatic impairment, n = 8, arithmetic mean (SD)", "result": 728, "unit": "ng·h/mL"}, {"measurement": "AUC(0-inf)", "setting": "[1]; [9]", "result": 498, "unit": "ng·h/mL"}, {"measurement": "AUC(0-inf)", "setting": "[1]; [10]", "result": 908, "unit": "ng·h/mL"}, {"measurement": "AUC(0-inf)", "setting": "[1]; [11]", "result": 810, "unit": "ng·h/mL"}, {"measurement": "AUC(0-inf)", "setting": "[1]; [12]", "result": 787, "unit": "ng·h/mL"}, {"measurement": "AUC", "setting": "[1]; AUC, Geometric Mean, healthy, N = 8", "result": 486, "unit": "ng·h/mL"}, {"measurement": "AUC", "setting": "[1]; AUC, Geometric Mean, mild hepatic impairment, N = 8", "result": 734, "unit": "ng·h/mL"}, {"measurement": "AUC", "setting": "[1]; AUC, Geometric Mean, moderate hepatic impairment, N = 8", "result": 764, "unit": "ng·h/mL"}, {"measurement": "AUC", "setting": "[1]; AUC, Geometric Mean, severe hepatic impairment, N = 8", "result": 833, "unit": "ng·h/mL"}, {"measurement": "Cmax", "setting": "[1]; Geometric Mean, healthy, N = 8", "result": 59.2, "unit": "ng/mL"}, {"measurement": "Cmax", "setting": "[1]; Geometric Mean, mild hepatic impairment, N = 8", "result": 55.8, "unit": "ng/mL"}, {"measurement": "Cmax", "setting": "[1]; Geometric Mean, moderate hepatic impairment, N = 8", "result": 56.2, "unit": "ng/mL"}, {"measurement": "Cmax", "setting": "[1]; Geometric Mean, severe hepatic impairment, N = 8", "result": 44.9, "unit": "ng/mL"}, {"measurement": "Cmax", "setting": "[1]; [10]", "result": 49.1, "unit": "ng/mL"}, {"measurement": "Cmax", "setting": "[1]; [12]", "result": 56.2, "unit": "ng/mL"}, {"measurement": "half-life", "setting": "[1]; [10]", "result": 12.7, "unit": "h"}, {"measurement": "half-life", "setting": "[1]; [11]", "result": 10.1, "unit": "h"}, {"measurement": "half-life", "setting": "[1]; [12]", "result": 10.3, "unit": "h"}, {"measurement": "Tmax", "setting": "[1]; Geometric Mean, healthy, N = 8, Table 4", "result": 1.5, "unit": "h"}, {"measurement": "Tmax", "setting": "[1]; Geometric Mean, mild hepatic impairment, N = 8, Table 4", "result": 2.25, "unit": "h"}, {"measurement": "Tmax", "setting": "[1]; Geometric Mean, moderate hepatic impairment, N = 8, Table 4", "result": 2.38, "unit": "h"}, {"measurement": "Tmax", "setting": "[1]; Geometric Mean, severe hepatic impairment, N = 8, Table 4", "result": 2.5, "unit": "h"}, {"measurement": "Tmax", "setting": "[1]; group 1 healthy subjects, n = 8, median (min, max)", "result": 1.5, "unit": "h"}, {"measurement": "Tmax", "setting": "[1]; group 2 severe hepatic impairment, n = 8, median (min, max)", "result": 2.5, "unit": "h"}, {"measurement": "Tmax", "setting": "[1]; group 3 moderate hepatic impairment, n = 8, median (min, max)", "result": 2.25, "unit": "h"}, {"measurement": "Tmax", "setting": "[1]; group 4 mild hepatic impairment, n = 8, median (min, max)", "result": 2, "unit": "h"}, {"measurement": "increase of pomalidomide exposure", "setting": "[1]; mild hepatic impairment vs healthy", "result": "approximately 50%"}, {"measurement": "increase of pomalidomide exposure", "setting": "[1]; moderate hepatic impairment vs healthy", "result": "approximately 60%"}, {"measurement": "increase of pomalidomide exposure", "setting": "[1]; severe hepatic impairment vs healthy", "result": "approximately 70%"}, {"measurement": "CL/F", "setting": "[1]; [9]", "result": "8.4 (1.9) L/h"}, {"measurement": "CL/F", "setting": "[1]; [10]", "result": "5.4 (3.3) L/h"}, {"measurement": "CL/F", "setting": "[1]; [11]", "result": "5.6 (2.6) L/h"}, {"measurement": "CL/F", "setting": "[1]; [12]", "result": "5.8 (2.2) L/h"}, {"measurement": "AUC0‐t, Ratio (%) of Geometric Mean (Impaired vs Healthy)", "setting": "[1]; mild vs healthy", "result": 143.9, "unit": "%"}, {"measurement": "AUC, Ratio (%) of Geometric Mean (Impaired vs Healthy)", "setting": "[1]; mild vs healthy", "result": 151.2, "unit": "%"}, {"measurement": "Cmax, Ratio (%) of Geometric Mean (Impaired vs Healthy)", "setting": "[1]; mild vs healthy", "result": 94.2, "unit": "%"}, {"measurement": "tmax, Median Difference (Impaired– Healthy)", "setting": "[1]; mild vs healthy", "result": 1.0, "unit": "h"}, {"measurement": "AUC0‐t, Ratio (%) of Geometric Mean (Impaired vs Healthy)", "setting": "[1]; moderate vs healthy", "result": 150.6, "unit": "%"}, {"measurement": "AUC, Ratio (%) of Geometric Mean (Impaired vs Healthy)", "setting": "[1]; moderate vs healthy", "result": 157.5, "unit": "%"}, {"measurement": "Cmax, Ratio (%) of Geometric Mean (Impaired vs Healthy)", "setting": "[1]; moderate vs healthy", "result": 94.8, "unit": "%"}, {"measurement": "tmax, Median Difference (Impaired– Healthy)", "setting": "[1]; moderate vs healthy", "result": 1.0, "unit": "h"}, {"measurement": "AUC0‐t, Ratio (%) of Geometric Mean (Impaired vs Healthy)", "setting": "[1]; severe vs healthy", "result": 158.4, "unit": "%"}, {"measurement": "AUC, Ratio (%) of Geometric Mean (Impaired vs Healthy)", "setting": "[1]; severe vs healthy", "result": 171.5, "unit": "%"}, {"measurement": "Cmax, Ratio (%) of Geometric Mean (Impaired vs Healthy)", "setting": "[1]; severe vs healthy", "result": 75.8, "unit": "%"}, {"measurement": "tmax, Median Difference (Impaired– Healthy)", "setting": "[1]; severe vs healthy", "result": 0.75, "unit": "h"}, {"measurement": "clearance pathway: CYP–mediated hydroxylation with subsequent glucuronidation", "setting": "[2]", "result": "43 % of the dose"}, {"measurement": "unchanged pomalidomide in urine", "setting": "[2]", "result": "2.2 % of the dose"}, {"measurement": "total [14C]‐radioactivity recovered in feces", "setting": "[2]; oral", "result": 15.5, "unit": "%"}, {"measurement": "total [14C]‐radioactivity recovered in urine", "setting": "[2]; oral", "result": 72.8, "unit": "%"}, {"measurement": "recovery of total [14C]‐radioactivity", "setting": "[2]; oral, urine plus feces", "result": "approximately 88 % of the administered dose"}, {"measurement": "unchanged pomalidomide in feces", "setting": "[2]; samples collected during the 96‐hour postdose period", "result": "7.7 % of the dose"}, {"measurement": "clearance pathway: excretion of unchanged drug", "setting": "[2]; share of the dose", "result": 10, "unit": "%"}, {"measurement": "clearance pathway: glutarimide ring hydrolysis", "setting": "[2]; share of the dose", "result": 25, "unit": "%"}, {"measurement": "decrease of AUC by food", "setting": "[3]", "result": 8, "unit": "%"}, {"measurement": "nonrenal routes as share of pomalidomide total body clearance", "setting": "[4]", "result": "approximately 70%"}, {"measurement": "AUC lower in heavy smokers than in nonsmokers", "setting": "[5]", "result": 30, "unit": "%"}, {"measurement": "Cmax higher in heavy smokers than in nonsmokers", "setting": "[5]", "result": 14.4, "unit": "%"}, {"measurement": "effect on exposure of pomalidomide", "setting": "[6]; co‐administration of a strong CYP1A2 inhibitor in the presence of a strong CYP3A inhibitor", "result": "approximately doubled"}, {"measurement": "effect on exposure to pomalidomide", "setting": "[6]; co‐administration of a strong CYP3A inhibitor or inducer or a P‐glycoprotein inhibitor", "result": "no clinically relevant effect"}, {"measurement": "teratogenicity", "setting": "[7]", "result": "teratogenic"}]}]}
